ChEMBL document CHEMBL4177755, “Combating Drug-Resistant Fungi with Novel Imperfectly Amphipathic Palindromic Peptides” (J Med Chem, 2018)
≈ marks a conversion by molar mass, not a printed value.

Experiments:
Format in all cases: functional
Candida albicans [1] = assay: Antifungal activity against Candida albicans isolated from alveolar fluid after 48 hrs by broth microdilution method
Procedure, shortened: (§1)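 Modified CLSI M27-A2 broth microdilution. Yeast at (0.5−1) × 10^3 CFU/mL in MOPS-buffered RPMI 1640 was mixed 1:1 with peptide serially diluted in 0.2% BSA and incubated 48 h at 28 °C. Absorbance was read at 492 nm; MIC is the lowest concentration inhibiting 95% of growth. Triplicate, three biological replicates.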

Candida tropicalis [2] = assay: Fungicidal activity against Candida tropicalis cgmcc 2.1975 after 96 hrs; settings: cgmcc 2.1975, 96 h, read-out: MFC99.9
Procedure, shortened: (§2)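 Wells from the 48 h, 28 °C RPMI 1640/MOPS microdilution plates were plated on YM agar and incubated a further 48 h at 28 °C. MFC is the lowest concentration killing at least 99.9% of cells. Run in triplicate with three biological replicates.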

Candida albicans [3] = assay: Antifungal activity against fluconazole-resistant Candida albicans 56452 after 48 hrs by broth microdilution method; settings: Candida albicans, 56452, 48 h; procedure, shortened: as §1
Candida albicans [4] = assay: Fungicidal activity against Candida albicans SP3931 after 96 hrs; settings: SP3931, 96 h, read-out: MFC99.9
Procedure, shortened: (§3)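 After the 48 h, 28 °C broth microdilution in MOPS-buffered RPMI 1640 (inoculum (0.5−1) × 10^3 CFU/mL), 50 μL from each well was plated on YM agar for a further 48 h at 28 °C. MFC is the lowest concentration killing at least 99.9% of cells. Triplicate, three biological replicates.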

Candida albicans [5] = assay: Fungicidal activity against fluconazole-resistant Candida albicans 56214 after 96 hrs; settings: Candida albicans, 56214, 96 h; read-out: MFC99.9; procedure, shortened: as §3
Candida albicans [6] = assay: Antifungal activity against Candida albicans cgmcc 2.2086 in presence of 25% human heat-inactivated serum by broth dilution method
Candida albicans [7] = assay: Antifungal activity against Candida albicans cgmcc 2.2086 in presence of 50% human heat-inactivated serum by broth dilution method
Candida albicans [8] = assay: Fungicidal activity against Candida albicans SP3876 after 96 hrs; settings: SP3876, 96 h, read-out: MFC99.9; procedure, shortened: as §3
Candida albicans [9] = assay: Antifungal activity against Candida albicans cgmcc 2.2086 in presence of FeCl3 by broth dilution method
Pichia kudriavzevii [10] = assay: Fungicidal activity against Candida krusei cgmcc 2.1857 after 96 hrs; settings: cgmcc 2.1857, 96 h, read-out: MFC99.9; procedure, shortened: as §2
Candida albicans [11] = assay: Antifungal activity against Candida albicans cgmcc 2.2086 in presence of MgCl2 by broth dilution method
Candida albicans [12] = assay: Fungicidal activity against fluconazole-resistant Candida albicans 56452 after 96 hrs; settings: Candida albicans, 56452, 96 h; read-out: MFC99.9; procedure, shortened: as §3
Candida albicans [13] = assay: Antifungal activity against Candida albicans cgmcc 2.2086 in presence of NaCl by broth dilution method
Candida albicans [14] = assay: Antifungal activity against Candida albicans 58288 after 48 hrs by broth microdilution method; settings: Candida albicans, 58288, 48 h; procedure, shortened: as §1
Pichia kudriavzevii [15] = assay: Antifungal activity against Candida krusei cgmcc 2.1857 after 48 hrs by broth microdilution method; settings: cgmcc 2.1857, 48 h
Procedure, shortened: (§4)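 Modified CLSI M27-A2 broth microdilution. Yeast were suspended in MOPS-buffered RPMI 1640 at a final (0.5−1) × 10^3 CFU/mL and mixed 1:1 with peptide serially diluted in 0.2% BSA. Plates were incubated 48 h at 28 °C and read at A492. MIC is the lowest concentration giving 95% inhibition. Run in triplicate with three biological replicates.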

Candida albicans [16] = assay: Antifungal activity against Candida albicans 14936 after 48 hrs by broth microdilution method; settings: Candida albicans, 14936, 48 h; procedure, shortened: as §1
Candida albicans [17] = assay: Antifungal activity against Candida albicans cgmcc 2.2086 after 48 hrs by broth microdilution method; settings: cgmcc 2.2086, 48 h; procedure, shortened: as §1
Candida albicans [18] = assay: Fungicidal activity against Candida albicans SP3902 after 96 hrs; settings: SP3902, 96 h, read-out: MFC99.9; procedure, shortened: as §3
Candida albicans [19] = assay: Antifungal activity against Candida albicans cgmcc 2.2086 in presence of NH4Cl by broth dilution method
Candida parapsilosis [20] = assay: Fungicidal activity against Candida parapsilosis cgmcc 2.3989 after 96 hrs; settings: Lodderomyces parapsilosis, cgmcc 2.3989, 96 h; read-out: MFC99.9; procedure, shortened: as §2
Candida albicans [21] = assay: Fungicidal activity against Candida albicans SP3903 after 96 hrs; settings: SP3903, 96 h, read-out: MFC99.9; procedure, shortened: as §3
Candida albicans [22] = assay: Fungicidal activity against Candida albicans cgmcc 2.2086 after 96 hrs; settings: cgmcc 2.2086, 96 h, read-out: MFC99.9; procedure, shortened: as §3
Candida albicans [23] = assay: Antifungal activity against Candida albicans SP3903 after 48 hrs by broth microdilution method; settings: SP3903, 48 h; procedure, shortened: as §1
Candida parapsilosis [24] = assay: Antifungal activity against Candida parapsilosis cgmcc 2.3989 after 48 hrs by broth microdilution method; settings: Lodderomyces parapsilosis, cgmcc 2.3989, 48 h; procedure, shortened: as §4
Candida albicans [25] = assay: Antifungal activity against Candida albicans SP3876 after 48 hrs by broth microdilution method; settings: SP3876, 48 h; procedure, shortened: as §1
Candida tropicalis [26] = assay: Antifungal activity against Candida tropicalis cgmcc 2.1975 after 48 hrs by broth microdilution method; settings: cgmcc 2.1975, 48 h; procedure, shortened: as §4
Candida albicans [27] = assay: Fungicidal activity against Candida albicans isolated from alveolar fluid after 96 hrs; settings: read-out: MFC99.9; procedure, shortened: as §3
Candida albicans [28] = assay: Fungicidal activity against Candida albicans 58288 after 96 hrs; settings: Candida albicans, 58288, 96 h; read-out: MFC99.9; procedure, shortened: as §3
Candida albicans [29] = assay: Antifungal activity against fluconazole-resistant Candida albicans 56214 after 48 hrs by broth microdilution method; settings: Candida albicans, 56214, 48 h; procedure, shortened: as §1
Candida albicans [30] = assay: Fungicidal activity against fluconazole-resistant Candida albicans 17546 after 96 hrs; settings: Candida albicans, 17546, 96 h; read-out: MFC99.9; procedure, shortened: as §3
Candida albicans [31] = assay: Fungicidal activity against Candida albicans 14936 after 96 hrs; settings: Candida albicans, 14936, 96 h; read-out: MFC99.9; procedure, shortened: as §3
Candida albicans [32] = assay: Antifungal activity against Candida albicans cgmcc 2.2086 in presence of ZnCl2 by broth dilution method
Candida albicans [33] = assay: Antifungal activity against Candida albicans cgmcc 2.2086 in presence of 12.5% human heat-inactivated serum by broth dilution method
Candida albicans [34] = assay: Antifungal activity against Candida albicans cgmcc 2.2086 in presence of KCl by broth dilution method
Candida albicans [35] = assay: Antifungal activity against Candida albicans cgmcc 2.2086 in presence of CaCl2 by broth dilution method
Candida albicans [36] = assay: Antifungal activity against fluconazole-resistant Candida albicans 17546 after 48 hrs by broth microdilution method; settings: Candida albicans, 17546, 48 h; procedure, shortened: as §1
Candida albicans [37] = assay: Antifungal activity against Candida albicans SP3931 after 48 hrs by broth microdilution method; settings: SP3931, 48 h; procedure, shortened: as §1
Candida albicans [38] = assay: Antifungal activity against Candida albicans SP3902 after 48 hrs by broth microdilution method; settings: SP3902, 48 h; procedure, shortened: as §1

SMILES	MIC95 (Candida albicans [1]) [µM]	MFC (Candida tropicalis [2]) [µM]	MIC95 (Candida albicans [3]) [µM]	MFC (Candida albicans [4]) [µM]	MFC (Candida albicans [5]) [µM]	MIC (Candida albicans [6]) [µM]	MIC (Candida albicans [7]) [µM]	MFC (Candida albicans [8]) [µM]	MIC (Candida albicans [9]) [µM]	MFC (Pichia kudriavzevii [10]) [µM]	MIC (Candida albicans [11]) [µM]	MFC (Candida albicans [12]) [µM]	MIC (Candida albicans [13]) [µM]	MIC95 (Candida albicans [14]) [µM]	MIC95 (Pichia kudriavzevii [15]) [µM]	MIC95 (Candida albicans [16]) [µM]	MIC95 (Candida albicans [17]) [µM]	MFC (Candida albicans [18]) [µM]	MIC (Candida albicans [19]) [µM]	MFC (Candida parapsilosis [20]) [µM]	also measured
C[C@@H]1[C@H](O)[C@@H](C)/C=C/C=C/C=C/C=C/C=C/C=C/C=C/[C@H](O[C@@H]2O[C@H](C)[C@@H](O)[C@H](N)[C@@H]2O)C[C@@H]2O[C@](O)(C[C@@H](O)C[C@@H](O)[C@H](O)CC[C@@H](O)C[C@@H](O)CC(=O)O[C@H]1C)C[C@H](O)[C@H]2C(=O)O [AMPHOTERICIN B]	1 (≈ 0.924 µg/mL)	2 (≈ 1.85 µg/mL)	1 (≈ 0.924 µg/mL)	1 (≈ 0.924 µg/mL)	2 (≈ 1.85 µg/mL)	1	1	0.5 (≈ 0.462 µg/mL)	1	1 (≈ 0.924 µg/mL)	1	2 (≈ 1.85 µg/mL)	1	0.5 (≈ 0.462 µg/mL)	1 (≈ 0.924 µg/mL)	0.25 (≈ 0.231 µg/mL)	1 (≈ 0.924 µg/mL)	1 (≈ 0.924 µg/mL)	1	2 (≈ 1.85 µg/mL)	MFC (Candida albicans [21]): 1 µM (≈ 0.924 µg/mL); MFC (Candida albicans [22]): 1 µM (≈ 0.924 µg/mL); MIC95 (Candida albicans [23]): 0.125 µM (≈ 0.116 µg/mL); MIC95 (Candida parapsilosis [24]): 2 µM (≈ 1.85 µg/mL); MIC95 (Candida albicans [25]): 0.25 µM (≈ 0.231 µg/mL); MIC95 (Candida tropicalis [26]): 1 µM (≈ 0.924 µg/mL); MFC (Candida albicans [27]): 2 µM (≈ 1.85 µg/mL); MFC (Candida albicans [28]): 2 µM (≈ 1.85 µg/mL); MIC95 (Candida albicans [29]): 1 µM (≈ 0.924 µg/mL); MFC (Candida albicans [30]): 1 µM (≈ 0.924 µg/mL); MFC (Candida albicans [31]): 0.5 µM (≈ 0.462 µg/mL); MIC (Candida albicans [32]): 1 µM; MIC (Candida albicans [33]): 1 µM; MIC (Candida albicans [34]): 1 µM; MIC (Candida albicans [35]): 2 µM; MIC95 (Candida albicans [36]): 0.25 µM (≈ 0.231 µg/mL); MIC95 (Candida albicans [37]): 0.25 µM (≈ 0.231 µg/mL); MIC95 (Candida albicans [38]): 0.25 µM (≈ 0.231 µg/mL)
CC(=O)N1CCN(c2ccc(OCC3COC(Cn4ccnc4)(c4ccc(Cl)cc4Cl)O3)cc2)CC1 (stereo unspecified) [KETOCONAZOLE]	0.5 (≈ 0.266 µg/mL)	1 (≈ 0.531 µg/mL)	64 (≈ 34 µg/mL)	> 64	> 64	0.25	0.5	> 64	0.25	1 (≈ 0.531 µg/mL)	0.25	> 64	0.25	1 (≈ 0.531 µg/mL)	1 (≈ 0.531 µg/mL)	> 64	0.25 (≈ 0.133 µg/mL)	> 64	0.25	1 (≈ 0.531 µg/mL)	MFC (Candida albicans [21]): > 64 µM; MFC (Candida albicans [22]): 1 µM (≈ 0.531 µg/mL); MIC95 (Candida albicans [23]): > 64 µM; MIC95 (Candida parapsilosis [24]): 0.25 µM (≈ 0.133 µg/mL); MIC95 (Candida albicans [25]): > 64 µM; MIC95 (Candida tropicalis [26]): 0.25 µM (≈ 0.133 µg/mL); MFC (Candida albicans [27]): 2 µM (≈ 1.06 µg/mL); MFC (Candida albicans [28]): > 64 µM; MIC95 (Candida albicans [29]): 64 µM (≈ 34 µg/mL); MFC (Candida albicans [30]): 64 µM (≈ 34 µg/mL); MFC (Candida albicans [31]): > 64 µM; MIC (Candida albicans [32]): 0.25 µM; MIC (Candida albicans [33]): 0.25 µM; MIC (Candida albicans [34]): 0.25 µM; MIC (Candida albicans [35]): 0.5 µM; MIC95 (Candida albicans [36]): 32 µM (≈ 17 µg/mL); MIC95 (Candida albicans [37]): > 64 µM; MIC95 (Candida albicans [38]): > 64 µM
